High-throughput results deposited in PubChem by Broad Institute.
The list is not random: actives were taken first. Their share in the collection is about 3.1%.
CFTR F508del cor: F508del CFTR correction, initial screen, CFBE line, single point. CFBE cells, YFP halide quenching; stimulated with forskolin plus potentiator P3; % fluorescence drop versus neutral controls. activity (quench increase), % at 7.58 µM. 0.36% of 350,000 active;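 active = mean added fluorescence quench of at least 8% versus neutral control, with both replicates also reaching 8%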;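 also: cells transiently co-express mutant CFTR-F508del with the halide-sensitive YFP; corrector assay measuring rescue of mutant channel to the surface after 24 h compound exposure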
Ecoli rRNA inh: reduced GFP signal of wild-type E. coli, primary screen, bacterial rRNA inhibitor project, GFP/RFP fluorescence, OD600, single point; 1.6% of 350,000 active; E. coli WT GFP vs humanized-ribosome RFP mutants, 24 h; active compounds read low; DMSO median 0, no signal -100; GFP signal change (wild-type ribosome), % (no concentration beside the values);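 active = significant combined selectivity score with lowered wild-type GFP, culture density cut under 30%, mutant RFP and density less affected; inactive = any of these conditions unmet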
miR-122 sensor: miR-122 Renilla sensor signal increase in Huh7, primary screen, miR-122 inhibitor project, cell-based, single point, plate reader. Huh7 miR-122 Renilla luciferase sensor, 48 h; neutral wells = 0, positive control = 100. activation (reporter increase), % at 12.5 µM. 0.3% of 340,000 active;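 active = mean replicate activation score at least 90 and every replicate individually at or above 90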;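 also: higher luciferase means less miR-122 activity so hits act as miR-122 inhibitors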
GSIS activator: GLuc luminescence reporter in INS-1E cells, primary screen for activators of glucose-dependent secretion of insulin | activation, % at 16.6 µM | INS-1E GLuc reporter insulin secretion, 2-3 h | AID 743287, 2014 | 0.61% of 370,000 active;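 active = lowest replicate activation of at least 40%, so every replicate reaches that level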;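 also: 0% = median of neutral control wells and 100% = median of IBMX positive control wells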
HIV Env fusion: inhibitors of HIV-1 Env-driven cell-cell fusion, primary screen, HeLa-JRFL effector, CEM21 target cells, luciferase; 1.1% of 360,000 active; inhibition, % at 12.3 µM; AID 651610, 2012;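 active = mean replicate inhibition score of at least 50 and every replicate individually at or above 50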;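 also: 0% = plate neutral controls and 100% = maraviroc near 300 nM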
Cneo AK release: Cryptococcus neoformans cell lysis inducers, primary screen, AK release luminescence, single concentration; lysis activity, % at 15 µM; C. neoformans lysis, adenylate kinase release luminescence, 4 h; normalised: neutral wells 0, clomiphene wells 100; 0.2% of 360,000 active;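 active = mean lysis activity across replicates of at least 80%, whatever share of replicates individually reach that level; inactive = mean lysis activity below 80%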
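read-out = cell lysis signal | test system = log-phase Cryptococcus neoformans yeast cells | input = cells at 5 × 10^6 per mL | medium = fresh YPD growth medium | signal = luminescent adenylate kinase detection reagent | timing = 4 h at 37 °C static, read 1 h later | dosing = single dose | controls = Clomiphene as positive lysis control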
Active calls of the source: *; ? = inconclusive; · = no result shown; [ ] = dose if it differs, or a comment.

SMILES	CFTR F508del cor	Ecoli rRNA inh	miR-122 sensor	GSIS activator	HIV Env fusion	Cneo AK release
Cc1ccc(S(=O)(=O)n2nc(C)c(Br)c2C)c(C)c1C	·	·	104.5*	·	·	·
CCOC(=O)C1C(=O)C=C(c2cccs2)CC1c1ccccc1 (centres undefined)	·	-28.4*	·	·	33.5	·
O=C(C[C@@H]1C[C@H]2c3cc(NC(=O)c4ccc5c(c4)OCO5)ccc3O[C@H]2[C@H](CO)O1)NCc1cc(F)ccc1F	-2.6	-11.2	-3.5[16.7 µM]	-27.7	-1.8[16.7 µM]	-5.3
COC(=O)c1ccc(COC(=O)[C@@H]2CC(O)CN2S(=O)(=O)c2ccccc2[N+](=O)[O-])cc1 (some centres undefined)	-2.9	-17.4*	-15.5	-4.1	-22.9	-0.7
COc1ccccc1-c1nnc2n1N=C(c1ccc(O)c(O)c1)CS2	·	·	36.0	·	·	1.0
Cc1ccc(C(=O)N2CCc3ccccc3C2)cc1S(=O)(=O)N1CCOCC1	-4.5	5.6	2.5	3.4	·	2.1
N#CC(Cc1cccc(CC(C#N)(c2ccccc2)c2ccccc2)c1)(c1ccccc1)c1ccccc1	-3.1	7.8	-0.6	2.3	56.5*	0.8
C[C@H]1CN([C@@H](C)CO)C(=O)Cc2cc(N(C)C)ccc2O[C@H]1CN(C)C(=O)Nc1ccc(F)cc1	-0.9	1.2	·	3.2	·	·
C[C@H](CO)N1C[C@H](C)[C@@H](CN(C)CC2CCCCC2)OCCCC[C@H](C)Oc2ccc(N(C)C)cc2C1=O	-0.3	0.8	5.5[16.7 µM]	-2.9	12.9[16.7 µM]	-0.7
NC(=O)c1cc([N+](=O)[O-])ccc1NCc1ccc(F)cc1	-1.4	15.1	·	16.4	-29.4	3.8
Cc1ccc(S(=O)(=O)Nc2cccc3c2O[C@@H](CN(C)Cc2ccc(-c4ccccc4)cc2)[C@@H](C)CN([C@H](C)CO)C3=O)cc1	-1.9	0.0	2.4[16.7 µM]	-15.8	-59.8[16.7 µM]	51.1
CC12CCC(CC1O)C2C(=O)O (centres undefined)	8.2*	10.7	·	·	-20.4	·
Cc1cc(C)c(S(=O)(=O)NCCOc2ccccc2)c(C)c1-n1cnnn1	-1.6	-17.8*	-8.5	-11.5	0.7	10.9
CCCNC(=O)N1CC2(CN(S(=O)(=O)c3cccc(OC)c3)C2)c2c(n(C)c3cc(OC)ccc23)[C@H]1CO	8.6*	-5.7	·	5.4	·	·
CN1C(=S)N(c2ccccc2)C(=O)/C1=C/c1cccs1	·	·	·	68.5*	-112.5	·
COc1cc(OC)c2c(-c3cccc(-c4cccc(C)c4)c3)cc(=O)oc2c1	5.2	25.1	5.5	18.5	24.0	-0.3
Cc1nn(C)c(C)c1NC(=O)CSc1nc(C2CC2)nc2c1cnn2-c1ccccc1	·	·	-2.0	·	56.6*	-2.0
CO[C@H]1CN(C)C(=O)c2cc(C#N)ccc2OCC[C@@H]2CC[C@H](OC)[C@@H](CN(C)C(=O)[C@H]1C)O2	·	4.0	·	14.0	0.4[16.7 µM]	5.5
CCCCSc1nc(N)c(C#N)c(-c2cccs2)c1C#N	-0.8	-31.4*	-9.8	2.1	·	-2.2
NC1=C(Br)C(=O)c2ncccc2C1=O	-4.6	-37.8	10.5	-9.6	?	·
COc1ccc(NS(=O)(=O)c2cc(S(C)(=O)=O)ccc2C)cc1	·	·	·	9.2	-3.5	·
COc1ccccc1Nc1nnc(SCC2CCCCO2)s1 (centres undefined)	3.3	-24.4	·	-13.0	-160.8	·
O=C(COC(=O)c1cccc(NS(=O)(=O)c2ccc(F)c(F)c2)c1)NC(=O)NC1CCCC1	·	-36.5*	·	-43.9	9.2	·
COc1ccc(NS(=O)(=O)c2cc(NC(=O)c3ccc(=O)[nH]n3)ccc2C)cc1	-1.1	4.2	166.1*	1.4	10.3	-0.3
C[C@@H]1CN([C@@H](C)CO)C(=O)c2cc(C#C[C@@H](C)O)cnc2O[C@@H]1CN(C)CC1CCOCC1	1.4	9.6	5.1[16.7 µM]	16.1	-27.2[16.7 µM]	55.1
SMILES	CFTR F508del cor	Ecoli rRNA inh	miR-122 sensor	GSIS activator	HIV Env fusion	Cneo AK release
O=C(c1cccc(S(=O)(=O)NCc2ccccc2)c1)N1CCN(c2ccccc2)CC1	-0.5	·	·	·	15.0	-0.1
COc1ccccc1NS(=O)(=O)c1cc(C)ccc1C	·	·	140.6*	·	-73.0	-2.8
C[C@H]1CN([C@@H](C)CO)C(=O)c2cccc(NC(=O)C3CCOCC3)c2O[C@@H]1CN(C)S(=O)(=O)c1cccs1	2.8	-0.3	2.6[16.7 µM]	-9.3	·	1.8
C[C@H](CO)N1C[C@H](C)[C@H](CN(C)S(C)(=O)=O)Oc2ncc(-c3ccccc3)cc2C1=O	-2.8	-4.9	10.9[16.7 µM]	4.1	5.5[16.7 µM]	4.9
COc1ccc(-c2c[n+]3c(n2-c2ccc(C)cc2)CCCCC3)cc1	2.0	-47.7	-13.3	·	10.7	-0.3
COc1cc(/C=N/Nc2snc(SC)c2C#N)cc(OC)c1OC	·	·	-1.1	·	·	0.4
COc1ccc(-c2cccc(-c3cc(=O)oc4cc(OC)c(OC)c(OC)c34)c2)cc1	-0.5	18.2	9.8	0.0	50.0*	-1.3
CCCC(=O)N1CCC2(CC1)CN(C(=O)C1CC1)[C@H](CO)c1[nH]c3cc(OC)ccc3c12	1.7	-0.8	·	-2.8	·	·
COc1ccc(CCNC(=O)CSc2n[nH]c(C)c2[N+](=O)[O-])cc1OC	-0.1	-11.6	2.9	52.4*	-11.7	·
O=C(c1ccccc1)N1C[C@H]2[C@@H](c3ccccc31)[C@H](CO)N2C(=O)Nc1ccccc1Cl	1.2	-4.1	21.4[16.7 µM]	-6.6	·	4.0
COc1cc(S(=O)(=O)N2CCCCCC2)c(OC)cc1Br	·	·	307.9*	·	-15.3	1.0
CCCC(=O)Nc1ccc2c(c1)C(=O)N(C)[C@H]1CC[C@@H](CC(=O)NCCc3ccccc3)O[C@H]1CO2	-1.5	-0.7	58.9[16.7 µM]	-1.0	·	-2.8
CCOC(=O)CN(C(=O)CSc1nnc(CNc2ccc(C)cc2C)o1)c1ccccc1	·	-22.7*	-4.7	-39.0	12.8	1.1
Cc1ccc(S(=O)(=O)Nc2ccc3c(c2)C(=O)N([C@H](C)CO)C[C@H](C)[C@@H](CN(C)C(=O)NC(C)C)OCCCC[C@H](C)O3)cc1	-0.3	-2.0	4.2[16.7 µM]	-9.8	-268.5[16.7 µM]	0.6
C[C@H](CO)N1C[C@H](C)[C@@H](CN(C)Cc2ccc(Cl)c(Cl)c2)Oc2ccc(NS(=O)(=O)c3ccc(F)cc3)cc2CC1=O	7.2	-4.6	-8.1[16.7 µM]	-2.0	7.9[16.7 µM]	·
O=C(Nc1ccc(Cl)cc1)C1CCCN(C2=NS(=O)(=O)c3ccccc32)C1 (centres undefined)	3.8	-3.4	-28.2	-6.2	70.4*	-1.4
